Consider 3 compounds from ChEMBL document CHEMBL1152560, “Substituted 2-arylbenzothiazoles as kinase inhibitors: hit-to-lead optimization” (Bioorg Med Chem, 2009).

Molecules are shown by their SMILES.

Test [1] addresses High affinity nerve growth factor receptor (Homo sapiens) (UniProt P04629). In words: Residual activity of TRK-A at 0.1 uM by microplate scintillation counting.
Test [2] addresses T1, Ephrin type-B receptor 1 (Homo sapiens) (UniProt P54762).
T1 sequence (whole entry): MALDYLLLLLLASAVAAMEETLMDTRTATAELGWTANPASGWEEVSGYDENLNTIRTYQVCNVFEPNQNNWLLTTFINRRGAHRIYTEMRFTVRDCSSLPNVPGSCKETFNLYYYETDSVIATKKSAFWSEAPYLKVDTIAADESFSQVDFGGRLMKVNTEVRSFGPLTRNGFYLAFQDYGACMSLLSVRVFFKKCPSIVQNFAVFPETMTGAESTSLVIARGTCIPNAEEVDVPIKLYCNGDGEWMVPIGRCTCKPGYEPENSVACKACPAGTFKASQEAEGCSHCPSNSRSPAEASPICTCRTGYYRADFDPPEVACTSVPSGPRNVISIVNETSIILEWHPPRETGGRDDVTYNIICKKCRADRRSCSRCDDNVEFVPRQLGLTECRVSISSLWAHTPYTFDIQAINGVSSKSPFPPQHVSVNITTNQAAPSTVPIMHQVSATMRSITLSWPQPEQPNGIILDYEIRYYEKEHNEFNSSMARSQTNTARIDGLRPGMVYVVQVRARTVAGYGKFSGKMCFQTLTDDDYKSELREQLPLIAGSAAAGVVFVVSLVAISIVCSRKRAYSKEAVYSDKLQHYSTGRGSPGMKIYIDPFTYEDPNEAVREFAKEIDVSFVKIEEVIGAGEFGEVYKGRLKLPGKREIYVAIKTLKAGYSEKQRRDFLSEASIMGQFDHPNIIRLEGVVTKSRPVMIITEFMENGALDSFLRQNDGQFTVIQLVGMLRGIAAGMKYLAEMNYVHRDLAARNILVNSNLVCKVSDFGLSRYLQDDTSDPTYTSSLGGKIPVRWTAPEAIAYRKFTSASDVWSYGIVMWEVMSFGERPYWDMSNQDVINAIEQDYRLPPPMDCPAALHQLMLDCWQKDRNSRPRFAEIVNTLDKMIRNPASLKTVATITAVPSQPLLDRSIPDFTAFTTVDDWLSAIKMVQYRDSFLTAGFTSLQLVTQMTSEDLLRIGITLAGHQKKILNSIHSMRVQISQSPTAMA
In words: Residual activity of EPHB1 at 0.1 uM by microplate scintillation counting.

The target of test [3] is T2, Activin receptor type-1B (Homo sapiens) (UniProt P36896).
T2 sequence (whole entry): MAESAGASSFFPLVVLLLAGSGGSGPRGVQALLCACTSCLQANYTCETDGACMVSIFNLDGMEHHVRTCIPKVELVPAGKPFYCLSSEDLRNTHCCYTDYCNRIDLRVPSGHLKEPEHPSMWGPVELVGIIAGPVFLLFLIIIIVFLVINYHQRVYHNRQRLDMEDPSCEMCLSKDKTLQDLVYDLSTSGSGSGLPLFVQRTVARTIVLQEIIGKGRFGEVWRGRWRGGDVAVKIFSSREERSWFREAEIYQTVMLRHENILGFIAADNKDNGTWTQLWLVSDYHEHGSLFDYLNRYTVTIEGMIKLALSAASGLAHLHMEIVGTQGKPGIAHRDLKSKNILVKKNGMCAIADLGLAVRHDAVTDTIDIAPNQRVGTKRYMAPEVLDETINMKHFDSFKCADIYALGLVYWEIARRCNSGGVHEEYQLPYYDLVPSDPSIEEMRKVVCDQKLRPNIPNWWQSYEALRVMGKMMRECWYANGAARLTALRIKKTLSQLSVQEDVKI
Kind of test: Residual activity of ACVR1B at 10 uM by microplate scintillation counting.

The target of test [4] is G protein-coupled receptor kinase 4 (Homo sapiens) (UniProt P32298). In words: Residual activity of GRK4 at 0.1 uM by microplate scintillation counting.
The target of a further test is T3, Aurora kinase A (Homo sapiens, UniProt O14965).
T3 sequence (O14965 whole entry): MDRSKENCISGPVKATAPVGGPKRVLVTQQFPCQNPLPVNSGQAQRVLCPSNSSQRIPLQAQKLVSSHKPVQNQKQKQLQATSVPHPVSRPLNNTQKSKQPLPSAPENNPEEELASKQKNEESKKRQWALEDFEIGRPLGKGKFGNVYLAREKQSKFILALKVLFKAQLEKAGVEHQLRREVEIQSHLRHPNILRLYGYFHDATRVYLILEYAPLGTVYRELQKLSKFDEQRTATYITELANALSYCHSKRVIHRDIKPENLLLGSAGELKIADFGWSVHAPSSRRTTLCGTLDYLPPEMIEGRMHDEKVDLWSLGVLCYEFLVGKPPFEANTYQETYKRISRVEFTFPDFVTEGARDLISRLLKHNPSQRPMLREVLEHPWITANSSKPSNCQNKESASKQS
In words: Inhibition of Aurora-A by microplate scintillation counting. The method in brief: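 Substrates: tetra(LRRWSLG) for Aurora A/B; poly(Ala,Glu,Lys,Tyr)6:2:5:1 for PDGFRβ; poly(Glu,Tyr)4:1 for TIE2 and VEGFR2. Stopped with 2% H3PO4.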

Test [5] deals with Mast/stem cell growth factor receptor Kit (Homo sapiens) (UniProt P10721). In words: Residual activity of wild type KIT at 1 uM by microplate scintillation counting.
Test [6] addresses T4, NUAK family SNF1-like kinase 2 (Homo sapiens) (UniProt Q9H093).
T4 sequence (whole entry): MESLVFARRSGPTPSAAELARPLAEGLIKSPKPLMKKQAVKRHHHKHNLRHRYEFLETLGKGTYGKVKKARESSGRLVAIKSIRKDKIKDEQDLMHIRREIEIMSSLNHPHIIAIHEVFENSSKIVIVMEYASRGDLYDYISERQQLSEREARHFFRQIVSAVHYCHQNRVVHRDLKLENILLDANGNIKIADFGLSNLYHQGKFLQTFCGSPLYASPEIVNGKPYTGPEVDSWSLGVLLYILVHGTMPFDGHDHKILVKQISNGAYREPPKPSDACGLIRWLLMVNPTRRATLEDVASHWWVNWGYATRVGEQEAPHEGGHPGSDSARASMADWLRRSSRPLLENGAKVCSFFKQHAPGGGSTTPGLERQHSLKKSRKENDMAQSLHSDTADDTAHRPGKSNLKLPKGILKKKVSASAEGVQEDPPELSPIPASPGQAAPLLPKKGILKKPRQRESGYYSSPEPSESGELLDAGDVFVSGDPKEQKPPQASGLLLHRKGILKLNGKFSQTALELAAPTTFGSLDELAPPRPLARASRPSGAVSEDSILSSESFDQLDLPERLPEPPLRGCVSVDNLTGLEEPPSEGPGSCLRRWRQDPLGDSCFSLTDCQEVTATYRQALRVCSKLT
Kind of test: Residual activity of SNARK at 1 uM by microplate scintillation counting.

Test [7] concerns the target SRSF protein kinase 3 (Homo sapiens) (UniProt Q9UPE1). Kind of test: Residual activity of STK23 at 10 uM by microplate scintillation counting.
Test [8] concerns the target Myosin light chain kinase 2, skeletal/cardiac muscle (Homo sapiens) (UniProt Q9H1R3). Kind of test: Residual activity of MYLK2 at 0.1 uM by microplate scintillation counting.

Sequence of Mast/stem cell growth factor receptor Kit (Homo sapiens) (P10721 whole entry): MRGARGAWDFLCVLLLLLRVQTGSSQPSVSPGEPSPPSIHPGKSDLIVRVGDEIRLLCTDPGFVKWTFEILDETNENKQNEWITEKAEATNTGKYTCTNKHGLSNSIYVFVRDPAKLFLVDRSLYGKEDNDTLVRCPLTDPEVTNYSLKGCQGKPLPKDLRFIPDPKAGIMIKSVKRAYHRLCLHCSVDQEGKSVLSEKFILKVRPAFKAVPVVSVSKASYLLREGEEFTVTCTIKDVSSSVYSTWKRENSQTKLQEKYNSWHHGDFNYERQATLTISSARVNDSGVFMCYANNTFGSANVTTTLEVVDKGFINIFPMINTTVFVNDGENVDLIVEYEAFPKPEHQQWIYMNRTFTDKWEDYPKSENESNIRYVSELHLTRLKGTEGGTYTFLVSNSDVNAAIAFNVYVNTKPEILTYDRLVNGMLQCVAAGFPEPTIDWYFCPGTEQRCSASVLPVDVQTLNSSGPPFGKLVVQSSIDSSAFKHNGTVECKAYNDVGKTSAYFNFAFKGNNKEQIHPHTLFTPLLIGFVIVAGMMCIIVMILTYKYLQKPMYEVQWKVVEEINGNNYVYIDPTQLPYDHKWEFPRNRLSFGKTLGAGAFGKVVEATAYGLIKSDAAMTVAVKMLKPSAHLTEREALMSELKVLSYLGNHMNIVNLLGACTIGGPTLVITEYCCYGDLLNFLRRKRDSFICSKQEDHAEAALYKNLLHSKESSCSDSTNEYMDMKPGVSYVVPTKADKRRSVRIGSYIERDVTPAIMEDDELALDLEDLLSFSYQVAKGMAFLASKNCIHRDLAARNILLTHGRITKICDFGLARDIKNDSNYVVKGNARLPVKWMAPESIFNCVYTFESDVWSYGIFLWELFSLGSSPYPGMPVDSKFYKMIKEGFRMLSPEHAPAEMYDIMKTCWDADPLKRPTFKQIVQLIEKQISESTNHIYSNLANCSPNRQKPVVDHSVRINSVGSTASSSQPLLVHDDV
Sequence of SRSF protein kinase 3 (Homo sapiens) (Q9UPE1 whole entry): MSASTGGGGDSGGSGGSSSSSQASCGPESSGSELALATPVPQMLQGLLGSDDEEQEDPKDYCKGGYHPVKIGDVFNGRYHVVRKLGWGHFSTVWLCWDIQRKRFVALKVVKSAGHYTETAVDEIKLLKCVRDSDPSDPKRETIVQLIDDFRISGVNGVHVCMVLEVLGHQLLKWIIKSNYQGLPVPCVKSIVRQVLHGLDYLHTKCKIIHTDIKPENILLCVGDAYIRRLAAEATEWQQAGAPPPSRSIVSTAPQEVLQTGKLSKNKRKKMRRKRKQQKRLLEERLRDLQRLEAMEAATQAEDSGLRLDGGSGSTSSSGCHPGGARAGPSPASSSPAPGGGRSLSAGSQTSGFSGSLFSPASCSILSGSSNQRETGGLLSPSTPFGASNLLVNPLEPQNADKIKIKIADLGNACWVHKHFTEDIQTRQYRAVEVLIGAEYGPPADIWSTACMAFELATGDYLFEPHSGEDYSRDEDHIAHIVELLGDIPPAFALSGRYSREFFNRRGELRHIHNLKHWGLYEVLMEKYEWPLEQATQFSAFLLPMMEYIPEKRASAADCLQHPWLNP
Sequence of Myosin light chain kinase 2, skeletal/cardiac muscle (Homo sapiens) (Q9H1R3 whole entry): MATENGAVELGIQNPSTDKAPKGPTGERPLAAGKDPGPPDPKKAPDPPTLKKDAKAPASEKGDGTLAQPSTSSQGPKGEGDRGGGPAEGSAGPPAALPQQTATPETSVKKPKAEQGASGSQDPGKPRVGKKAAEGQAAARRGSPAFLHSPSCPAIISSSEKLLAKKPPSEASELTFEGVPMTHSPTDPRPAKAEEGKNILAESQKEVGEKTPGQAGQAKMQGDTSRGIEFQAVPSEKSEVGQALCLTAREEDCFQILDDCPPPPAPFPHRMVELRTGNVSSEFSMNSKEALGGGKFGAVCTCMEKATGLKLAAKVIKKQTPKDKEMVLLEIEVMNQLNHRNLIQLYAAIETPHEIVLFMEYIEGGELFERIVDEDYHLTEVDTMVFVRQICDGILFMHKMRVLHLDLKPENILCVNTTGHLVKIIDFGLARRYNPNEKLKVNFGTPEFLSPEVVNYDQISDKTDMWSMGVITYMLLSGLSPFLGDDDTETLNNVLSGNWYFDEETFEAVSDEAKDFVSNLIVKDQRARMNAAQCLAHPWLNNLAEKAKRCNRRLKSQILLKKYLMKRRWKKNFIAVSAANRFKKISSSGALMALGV
Sequence of High affinity nerve growth factor receptor (Homo sapiens) (P04629 33-796 limits assumed): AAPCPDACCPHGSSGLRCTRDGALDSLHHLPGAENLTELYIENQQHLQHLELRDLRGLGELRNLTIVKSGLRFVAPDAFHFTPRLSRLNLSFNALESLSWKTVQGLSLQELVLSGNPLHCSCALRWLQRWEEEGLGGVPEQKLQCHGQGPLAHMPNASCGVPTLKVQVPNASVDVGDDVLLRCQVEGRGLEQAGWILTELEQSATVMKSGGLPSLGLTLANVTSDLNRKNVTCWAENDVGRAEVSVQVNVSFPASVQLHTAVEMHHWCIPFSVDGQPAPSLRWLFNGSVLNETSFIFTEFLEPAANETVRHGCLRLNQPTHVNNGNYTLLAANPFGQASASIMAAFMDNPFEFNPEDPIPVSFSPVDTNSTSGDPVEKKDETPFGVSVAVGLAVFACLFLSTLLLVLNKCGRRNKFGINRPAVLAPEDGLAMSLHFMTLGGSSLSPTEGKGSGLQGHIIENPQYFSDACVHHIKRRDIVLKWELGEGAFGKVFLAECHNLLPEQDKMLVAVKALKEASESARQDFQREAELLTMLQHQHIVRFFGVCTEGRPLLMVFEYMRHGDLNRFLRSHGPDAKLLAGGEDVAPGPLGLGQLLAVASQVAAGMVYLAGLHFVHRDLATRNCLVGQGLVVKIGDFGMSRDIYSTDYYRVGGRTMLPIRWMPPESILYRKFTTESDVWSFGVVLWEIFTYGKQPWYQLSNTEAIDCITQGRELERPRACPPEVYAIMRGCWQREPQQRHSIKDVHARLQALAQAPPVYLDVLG
Sequence of G protein-coupled receptor kinase 4 (Homo sapiens) (P32298 whole entry, looked up): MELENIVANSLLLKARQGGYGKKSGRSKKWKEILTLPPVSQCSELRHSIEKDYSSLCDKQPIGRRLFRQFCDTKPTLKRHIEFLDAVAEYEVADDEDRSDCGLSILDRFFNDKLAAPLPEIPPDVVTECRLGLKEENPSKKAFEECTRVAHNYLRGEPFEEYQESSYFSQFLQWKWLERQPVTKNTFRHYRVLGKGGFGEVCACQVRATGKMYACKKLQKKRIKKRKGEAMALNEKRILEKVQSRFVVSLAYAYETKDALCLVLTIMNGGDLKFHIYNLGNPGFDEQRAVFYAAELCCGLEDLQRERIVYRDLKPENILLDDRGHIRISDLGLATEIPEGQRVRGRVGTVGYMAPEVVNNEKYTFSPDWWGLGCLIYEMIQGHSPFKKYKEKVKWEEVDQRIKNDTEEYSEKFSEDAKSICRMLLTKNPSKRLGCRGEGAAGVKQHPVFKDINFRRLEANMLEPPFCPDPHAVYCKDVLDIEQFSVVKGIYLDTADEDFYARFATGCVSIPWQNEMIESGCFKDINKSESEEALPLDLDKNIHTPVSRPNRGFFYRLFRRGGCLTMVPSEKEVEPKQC

As for `COc1cc2c(Oc3ccc(-c4nc5ccccc5s4)cc3)ncnc2cc1OCCCN1CCCC1`, the residual activity in test [1] stood at 83%; in [2] it was 99%; in test [3], 104%; in [4], 90%; in [5], 129%; in test [6] it was 88%. For the same compound, the residual activity in test [7] stood at 113%; in test [8], 33%. Further, at Aurora kinase A, the IC50 worked out at 170 nM.

As for `COc1cc2c(Oc3ccc(-c4nc5ccccc5s4)cc3F)ncnc2cc1OCCCN1CCN(C)CC1`, the residual activity in [1] amounted to 88%; in test [2] it was 123%; in test [3] it was 109%; in test [4] it was 88%; in [5] it was 128%; in test [6], 91%. In addition, the residual activity amounted to 111% in test [7] and 93% in [8]. This compound also showed an IC50 on Aurora kinase A of 220 nM.

`COc1cc2c(Oc3ccc(-c4nc5ccccc5s4)cc3)ncnc2cc1OCCCN1CCN(C)CC1`: the residual activity in test [1] is 104%; in [2], 118%; in [3], 93%; in test [4], 84%; in [5] it was 124%; in test [6], 87%. For the same compound, the values for the residual activity in test [7] and in test [8] were 110% and 83%, respectively. Moreover, the IC50 at Aurora kinase A was 82 nM.

By residual activity is commonly meant the signal under treatment as a percentage of the control signal. One may read the IC50 as the concentration that gives 50% inhibition. Low values mean higher potency, high ones lower potency.
